In ChEMBL document CHEMBL5108071, “Potent and Specific Activators for Mitochondrial Sirtuins Sirt3 and Sirt5” (J Med Chem, 2022) one finds Activity, fold change (FC) and inhibition data, which are given here for 30 molecules.

Experiment [1] addresses T1, NAD-dependent protein deacetylase sirtuin-1 (Homo sapiens) (UniProt Q96EB6).
T1 sequence (whole entry): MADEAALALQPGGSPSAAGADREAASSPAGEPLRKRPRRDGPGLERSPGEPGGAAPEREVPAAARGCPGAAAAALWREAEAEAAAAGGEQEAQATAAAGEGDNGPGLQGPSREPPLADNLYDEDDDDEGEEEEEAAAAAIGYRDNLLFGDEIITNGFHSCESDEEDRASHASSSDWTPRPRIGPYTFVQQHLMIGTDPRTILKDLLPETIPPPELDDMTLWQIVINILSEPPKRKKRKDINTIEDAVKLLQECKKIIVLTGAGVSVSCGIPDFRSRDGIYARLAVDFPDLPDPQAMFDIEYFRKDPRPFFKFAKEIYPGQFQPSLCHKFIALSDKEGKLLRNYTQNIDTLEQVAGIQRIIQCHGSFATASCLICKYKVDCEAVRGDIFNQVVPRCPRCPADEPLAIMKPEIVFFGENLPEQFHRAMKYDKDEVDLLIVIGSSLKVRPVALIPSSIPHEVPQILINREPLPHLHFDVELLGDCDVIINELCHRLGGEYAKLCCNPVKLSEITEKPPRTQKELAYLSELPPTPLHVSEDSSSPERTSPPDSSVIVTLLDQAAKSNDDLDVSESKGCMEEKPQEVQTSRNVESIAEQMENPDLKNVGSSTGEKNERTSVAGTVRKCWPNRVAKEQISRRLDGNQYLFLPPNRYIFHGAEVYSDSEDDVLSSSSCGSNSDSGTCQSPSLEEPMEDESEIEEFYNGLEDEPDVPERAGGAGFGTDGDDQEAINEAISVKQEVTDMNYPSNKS
Briefly: Activation of N-terminal his-tagged human SIRT1 expressed in Escherichia coli at 10 to 100 uM using p53-acK381 as substrate in presence of NAD+. The note with it: filed as activator, dose 10-100 µM. Put shortly: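 Compound titration in the nicotinamidase/GDH-coupled deacylation assay. 1.5 μM recombinant Sirt1 (E. coli-expressed, Ni-NTA purified, tag removed, size-exclusion purified) was used with 50 μM p53-acK381 peptide and 100 μM NAD+. 1,4-DHP was added at the indicated concentrations in 5% final DMSO.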

Experiment [2] concerns the target NAD-dependent protein deacylase sirtuin-5, mitochondrial (Homo sapiens) (UniProt Q9NXA8). Briefly: Activation of N-terminal his-tagged human SIRT5 (34 to 302 residues) expressed in Escherichia coli assessed as fold activation at 10 to 100 uM using CPS1-succ537 as substrate in presence of NAD+. As to conditions: filed as activator, dose 10-100 µM. An outline of the steps: (§1)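 Coupled enzymatic deacylation assay (nicotinamidase/GDH-coupled, continuous): 1.5 μM recombinant Sirtuin (expressed in E. coli, Ni-NTA purified, tag removed, size-exclusion purified) with 50 μM substrate peptide and 100 μM NAD+, without or with 10 μM or 100 μM 1,4-DHP, 5% final DMSO. Activity expressed relative to no-compound control.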
Target sequence in this assay (Q9NXA8 37-310 limits assumed): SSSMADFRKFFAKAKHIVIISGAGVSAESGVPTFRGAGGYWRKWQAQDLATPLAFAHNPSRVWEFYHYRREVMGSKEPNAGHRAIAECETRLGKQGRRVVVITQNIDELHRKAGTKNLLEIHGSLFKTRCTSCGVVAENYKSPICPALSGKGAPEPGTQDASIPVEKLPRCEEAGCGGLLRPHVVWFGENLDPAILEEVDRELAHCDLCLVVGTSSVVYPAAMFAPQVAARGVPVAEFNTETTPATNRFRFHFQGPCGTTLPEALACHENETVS

In experiment [3] the target is T1, NAD-dependent protein deacetylase sirtuin-1 (Homo sapiens). As to the kind of experiment: Activation of N-terminal his-tagged human SIRT1 expressed in Escherichia coli assessed as fold activation at 100 uM using p53-acK381 as substrate in presence of NAD+. As to conditions: filed as activator. Put shortly: as §1
The target of experiment [4] is T2, NAD-dependent protein deacetylase sirtuin-2 (Homo sapiens) (UniProt Q8IXJ6).
T2 sequence (whole entry): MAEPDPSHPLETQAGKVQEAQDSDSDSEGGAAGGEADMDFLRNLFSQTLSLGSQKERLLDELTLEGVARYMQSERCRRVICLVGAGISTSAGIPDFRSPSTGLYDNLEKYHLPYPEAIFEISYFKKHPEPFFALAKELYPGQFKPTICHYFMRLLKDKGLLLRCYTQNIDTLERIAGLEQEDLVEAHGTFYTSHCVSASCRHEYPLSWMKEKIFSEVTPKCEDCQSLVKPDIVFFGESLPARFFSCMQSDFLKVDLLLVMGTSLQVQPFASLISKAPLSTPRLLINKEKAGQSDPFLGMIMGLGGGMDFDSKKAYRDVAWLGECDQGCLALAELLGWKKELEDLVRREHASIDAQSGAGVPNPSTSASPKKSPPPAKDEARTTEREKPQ
Briefly: Activation of N-terminal SUMO-tagged human SIRT2 (43 to 356 residues) expressed in Escherichia coli assessed as deacetylation of substrate at 100 uM using acetylated alpha tubulin-K2 as substrate in presence of NAD+. The note with it: filed as activator. Put shortly: as §1

The target of experiment [5] is NAD-dependent protein deacylase sirtuin-5, mitochondrial (Homo sapiens) (UniProt Q9NXA8). Briefly: Activation of N-terminal his-tagged human SIRT5 (34 to 302 residues) expressed in Escherichia coli assessed as fold activation at 100 uM using CPS1-succ537 as substrate in presence of NAD+. As to conditions: filed as activator. Put shortly: as §1
Target sequence in this assay (Q9NXA8 37-310 limits assumed): as the sequence (Q9NXA8 37-310 limits assumed) above
For experiment [6] the target is unchanged. As to the kind of experiment: Activation of N-terminal his-tagged human SIRT5 (34 to 302 residues) expressed in Escherichia coli assessed as fold activation at 10 uM using CPS1-succ537 as substrate in presence of NAD+. As to conditions: filed as activator. Put shortly:
as §1
Target sequence in this assay (Q9NXA8 37-310 limits assumed): as the sequence (Q9NXA8 37-310 limits assumed) above

Experiment [7] concerns the target T3, NAD-dependent protein deacetylase sirtuin-3, mitochondrial (Homo sapiens) (UniProt Q9NTG7).
T3 sequence (whole entry): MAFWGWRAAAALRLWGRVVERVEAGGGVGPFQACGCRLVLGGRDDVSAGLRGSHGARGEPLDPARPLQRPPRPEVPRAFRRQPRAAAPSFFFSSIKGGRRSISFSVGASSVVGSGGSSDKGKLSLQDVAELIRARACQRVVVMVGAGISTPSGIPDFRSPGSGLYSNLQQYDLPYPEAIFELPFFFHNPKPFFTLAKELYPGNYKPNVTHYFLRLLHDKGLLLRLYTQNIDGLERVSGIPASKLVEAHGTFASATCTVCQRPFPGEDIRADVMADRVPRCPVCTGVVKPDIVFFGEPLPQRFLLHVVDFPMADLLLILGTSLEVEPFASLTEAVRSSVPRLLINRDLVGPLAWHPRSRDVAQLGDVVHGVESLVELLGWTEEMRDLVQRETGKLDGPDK
Briefly: Activation of N-terminal his-tagged human SIRT3 (114 to 380 residues) expressed in Escherichia coli assessed as fold activation at 100 uM using ACS2-acK642 as substrate in presence of NAD+. As to conditions: filed as activator. Put shortly:
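Coupled continuous enzymatic assay (nicotinamidase/GDH-linked): 1.5 µM purified Sirt3 with 50 µM ACS2-acK642 peptide and 100 µM NAD+, compound at 10 µM, 100 µM or titrated, 5% DMSO final; fold deacetylation versus no-compound control.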

Experiment [8] addresses T1, NAD-dependent protein deacetylase sirtuin-1 (Homo sapiens). Briefly: Activation of N-terminal his-tagged human SIRT1 expressed in Escherichia coli assessed as fold activation at 10 to 100 uM using p53-acK381 as substrate in presence of NAD+. The note with it: filed as activator, dose 10-100 µM. Put shortly: as §1
For experiment [9], the target named is T2, NAD-dependent protein deacetylase sirtuin-2 (Homo sapiens). As to the kind of experiment: Inhibition of N-terminal SUMO-tagged human SIRT2 (43 to 356 residues) expressed in Escherichia coli at 100 uM using acetylated alpha tubulin-K25 as substrate in presence of NAD+ relative to control. Put shortly:
as §1

In experiment [10] the target is T3, NAD-dependent protein deacetylase sirtuin-3, mitochondrial (Homo sapiens). As to the kind of experiment: Inhibition of N-terminal his-tagged human SIRT3 (114 to 380 residues) expressed in Escherichia coli at 100 uM using ACS2-acK642 as substrate in presence of NAD+ relative to control. An outline of the steps:
as §1

In experiment [11] the target is NAD-dependent protein deacylase sirtuin-5, mitochondrial (Homo sapiens) (UniProt Q9NXA8). Briefly: Activation of human recombinant SIRT5 assessed as decrease in PDHA1-succinylation at 100 uM by Western blot analysis. As to conditions: filed as activator. In general terms: In western blotting, separated proteins are transferred to a membrane and probed.
Target sequence in this assay (Q9NXA8 whole entry, looked up, the tested form may be a part): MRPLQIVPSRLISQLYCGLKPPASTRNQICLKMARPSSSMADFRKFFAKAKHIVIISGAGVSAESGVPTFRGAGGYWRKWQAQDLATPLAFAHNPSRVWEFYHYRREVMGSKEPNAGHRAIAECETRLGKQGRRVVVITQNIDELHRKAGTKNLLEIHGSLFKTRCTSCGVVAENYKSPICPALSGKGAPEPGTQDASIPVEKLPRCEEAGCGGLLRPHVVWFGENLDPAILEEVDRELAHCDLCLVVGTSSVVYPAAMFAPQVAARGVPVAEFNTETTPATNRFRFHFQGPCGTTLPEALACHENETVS
Experiment [12] has the same target. As to the kind of experiment: Activation of SIRT5 in human S2-013 cells assessed as decrease in GOT1 acetylation at 20 uM incubated for 24 hrs by Western blot analysis. As to conditions: filed as activator.
Target sequence in this assay (Q9NXA8 whole entry, looked up, the tested form may be a part): as above
For experiment [13] the target is unchanged. As to the kind of experiment: Activation of SIRT5 in human CAPAN-1 cells assessed as decrease in GOT1 acetylation at 20 uM incubated for 24 hrs by Western blot analysis. The note with it: filed as activator.
Target sequence in this assay (Q9NXA8 whole entry, looked up, the tested form may be a part): as above

The source made the active and inactive calls. The calls are words filed in the database; no cut-off is given here.

The inhibition is the change of the read-out against control, counted positive when it falls.

`CCOC(=O)C1=CN(C(=O)c2cc(OC)c(OC)c(OC)c2)C=C(C(=O)OCC)C1c1cccc(F)c1`: in experiment [1], the result was Active.

For the molecule `CCOC(=O)C1=CN(C(=O)c2cc(OC)c(OC)c(OC)c2)C=C(C(=O)OCC)C1c1ccc(CN2CCN(C)CC2)cc1`, the fold change (FC) in experiment [2] stood at 2; in [3] it was 2.5.

As for `CCOC(=O)C1=CN(C(=O)c2cc(OC)c(OC)c(OC)c2)C=C(C(=O)OCC)C1c1cccc(Cl)c1`, the outcome in experiment [1] was Active.

`CCOC(=O)C1=CN(C(=O)c2cc(OC)c(OC)c(OC)c2)C=C(C(=O)OCC)C1c1ccoc1`: the fold change (FC) was 2 in experiment [2] and 2.5 in [3]. Also, the result in experiment [4] was Active.

On to `CCOC(=O)C1=CN(C(=O)c2ccccc2)C=C(C(=O)OCC)C1c1ccco1`, for which the fold change (FC) in [2] was 2.

As to `CCOC(=O)C1=CN(C(=O)c2cc(OC)c(OC)c(OC)c2)C=C(C(=O)OCC)C1c1cccc(C)c1`, in experiment [1], the result was Active.

Take `CCOC(=O)C1=CN(C(=O)c2ccccc2)C=C(C(=O)OCC)C1c1cccc(OC)c1`: the fold change (FC) is 2 in [5] and 1.2 in experiment [6].

For `CCOC(=O)C1=CN(Cc2ccccc2)C=C(C(=O)OCC)C1c1ccccc1`, the fold change (FC) came to 2 in [7] and 1.5 in experiment [8].

Turning to `CCOC(=O)C1=CN(Cc2cc(OC)c(OC)c(OC)c2)C=C(C(=O)OCC)C1c1cnc2ccccc2c1`, in experiment [1], the result was Active.

With `CCOC(=O)C1=CN(Cc2ccccc2)C=C(C(=O)OCC)C1c1cncs1`, the inhibition stood at 75% in experiment [9] and 60% in experiment [10].

Regarding `CCOC(=O)C1=CN(Cc2ccccc2)C=C(C(=O)OCC)C1c1cc2ccccc2s1`, the fold change (FC) in [5] was 2.

As for `CCOC(=O)C1=CN(C(=O)c2cnccn2)C=C(C(=O)OCC)C1c1ccccc1`, the fold change (FC) worked out at 2 in experiment [5] and 1.2 in experiment [6].

For `CCOC(=O)C1=CN(C(=O)c2ccccc2)C=C(C(=O)OCC)C1c1ccc(OC)cc1`, the fold change (FC) turned out to be 1.5 in [8] and 1.2 in experiment [6].

As for `CCOC(=O)C1=CN(C(=O)c2cccc3ccccc23)C=C(C(=O)OCC)C1c1ccccc1`, in [5], the fold change (FC) was found to be 2.

Take `CCOC(=O)C1=CN(C(=O)c2ccccc2)C=C(C(=O)OCC)C1c1ccccc1Cl`: in experiment [5], the fold change (FC) was 2.

`CCOC(=O)C1=CN(Cc2ccccc2)C=C(C(=O)OCC)C1c1ccco1`: the fold change (FC) in [8] was 1.5.

Turning to `CCOC(=O)C1=CN(C(=O)c2cc(OC)c(OC)c(OC)c2)C=C(C(=O)OCC)C1c1ccsc1`, the fold change (FC) in [3] amounted to 2.5.

As to `CCOC(=O)C1=CN(Cc2ccccc2)C=C(C(=O)OCC)C1c1ccc2ccccc2c1`, the fold change (FC) in experiment [5] was 2; in experiment [6], 1.2.

For `CCOC(=O)C1=CN(C(=O)c2ccccc2)C=C(C(=O)OCC)C1c1ccoc1`, in experiment [2], the fold change (FC) was determined as 3. For the same molecule, the outcome in experiment [1] was Active.

In the case of `CCOC(=O)C1=CN(Cc2cc(OC)c(OC)c(OC)c2)C=C(C(=O)OCC)C1c1ccccc1`, the outcome in experiment [1] was Active.

As to `CCOC(=O)C1=CN(C(=O)c2ccc3ccccc3c2)C=C(C(=O)OCC)C1c1ccccc1`, the fold change (FC) in experiment [8] was determined as 1.5.

On to `CCOC(=O)C1=CN(Cc2ccccc2)C=C(C(=O)OCC)C1c1ccc(-c2ccccc2)cc1`, for which the fold change (FC) in experiment [5] is 2.

As to `CCOC(=O)C1=CN(C(=O)c2ccccc2)C=C(C(=O)OCC)C1c1ccccc1OC`, the fold change (FC) in experiment [5] was found to be 2.

Take `CCOC(=O)C1=CN(C(=O)c2cc(OC)c(OC)c(OC)c2)C=C(C(=O)OCC)C1c1ccco1`: the values for the fold change (FC) in experiment [2] and in experiment [3] were 2 and 2.5, respectively. Moreover, the outcome in [4] was Active.

For `CCOC(=O)C1=CN(C(=O)c2ccccc2)C=C(C(=O)OCC)C1c1ccc(C)cc1`, in [5], the fold change (FC) was 2.

For `CCOC(=O)C1=CN(Cc2ccccc2)C=C(C(=O)OCC)C1c1ccsc1`, the fold change (FC) in experiment [8] amounted to 1.5.

`CCOC(=O)C1=CN(C(=O)c2ccccc2)C=C(C(=O)OCC)C1c1cccc(Cl)c1`: the fold change (FC) is 2 in experiment [5] and 1.2 in [6]. Also, the result in experiment [11], in [12] and in experiment [13] was Active.

On to `CCOC(=O)C1=CN(C(=O)c2cnc3ccccc3n2)C=C(C(=O)OCC)C1c1ccccc1`, for which the fold change (FC) was 1.5 in [8], 2 in experiment [5] and 1.2 in experiment [6].

In the case of `CCOC(=O)C1=CN(C(=O)c2ccccc2)C=C(C(=O)OCC)C1c1ccc(Cl)cc1`, the fold change (FC) was determined as 2 in experiment [5] and 1.2 in [6].

In the case of `CCOC(=O)C1=CN(Cc2ccccc2)C=C(C(=O)OCC)C1c1cccc2ccccc12`, the fold change (FC) in experiment [5] stood at 2.
